The values below come from PubChem BioAssay.

Usually inhibition stands for the change of the read-out against control, counted positive when it falls.

The nature of assay [1]: inhibitors of TNFa-induced NFkB p65 translocation, primary screen, imaging, HUVEC, MLSMR starter and 10KST1 sets (AID 438;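 active = inhibition above 20% together with a positive visual image hit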;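 note: compound added about 3h40 before a 20 min TNFalpha stimulation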;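 for inhibition: signal is the nuclear over cytoplasmic p65 intensity ratio per well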). The following applies: HUVEC TNFa-induced p65 nuclear translocation; cell count: measured here: nuclei count (cytotoxicity indicator), at 2.08 µM; inhibition: at 2 µM, stronger effect = higher value, 0% TNFa-plus-vehicle, 100% no-TNFa wells.
The nature of assay [2]: reduction of polyQ htt aggregates in cells – imaging, exon1htt(103Q)mCFP cells, high-content imaging, primary screen (AID 483).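 For nuclei count: percent of the per-plate median nuclei count of sample wells.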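 Note: compound exposure lasted 3 days before fixation.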 As to conditions: exon1htt(103Q)mCFP cell line, aggregate imaging, at 2 µM; inhibition of aggregation: stronger effect = higher value; nuclei count: measured here: cell count, toxicity.
A short description of assay [3]: endothelial E-selectin expression blockers – imaging, HUVEC, immunofluorescence, MLSMR starter and 10KST1 sets, primary screen (AID 487;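 active = visually confirmed hit in the image check and inhibition above 20%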;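 for inhibition: signal is fraction of cell area covered by stained E-selectin grains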;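 for nuclei count: 100% = median nuclei count of all wells on the same plate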). The following applies: HUVEC TNFalpha-induced E-selectin immunofluorescence imaging, at 2 µM; inhibition: stronger effect = higher value; nuclei count: measured here: cell number, toxicity.
Assay [4] addresses Voltage-gated potassium channel subunit beta-2 (Rattus norvegicus) (UniProt P62483). Description: inhibitors of rat Kvbeta2 reductase activity – biochemical, NADPH fluorescence, primary screen (AID 622;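 active = fluorescence slope higher than the sample average by over 3 SD, cut at about -0.22 in these data, passing the limit was not always enough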;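 note: slope of raw intensity against log time taken from 70 to 1610 s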). The following applies: recombinant KvBeta, 4-cyanobenzaldehyde reduction, at 10 µM, stronger effect = higher value.
Assay [5] has the same target. As to the kind of experiment: enhancers of rat Kvbeta2 NADPH turnover – biochemical, NADPH fluorescence, primary screen (AID 623;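 active = NADPH fluorescence slope more negative than the mean of all samples by about 3 SD, 99.7% confidence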;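 note: fluorescence intensity change per second fitted from 20 to 320 s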). As to conditions: Recombinant KvBeta, NADPH fluorescence decrease slope, 10 min; at 10 µM; stronger effect = lower value.
In assay [6] the target is Muscarinic acetylcholine receptor M4 (Homo sapiens) (UniProt P08173). Description: M4-linked GIRK flux change, two-sided – cell-based, HEK293 M4/GIRK, thallium flux, BTC-AM, M4 allosteric agonist project, primary screen (AID 625;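 active = fluorescence slope after compound addition differing from the mean of all tested samples at 99.7% confidence, mostly higher but some lower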;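 note: thallium influx through GIRK channels coupled to M4 in HEK293 cells with BTC-AM dye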). As to conditions: at 10 µM, actives lie on both sides. A digest of the protocol: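 Assay system: HEK293 cells with M4 receptor and GIRK channels / Controls: carbachol and DMSO controls / Schedule: 1 h dye loading, 2 min kinetic read / Technique: kinetic fluorescence with BTC-AM dye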
Chain of Muscarinic acetylcholine receptor M4 (Homo sapiens) (P08173 whole entry, looked up): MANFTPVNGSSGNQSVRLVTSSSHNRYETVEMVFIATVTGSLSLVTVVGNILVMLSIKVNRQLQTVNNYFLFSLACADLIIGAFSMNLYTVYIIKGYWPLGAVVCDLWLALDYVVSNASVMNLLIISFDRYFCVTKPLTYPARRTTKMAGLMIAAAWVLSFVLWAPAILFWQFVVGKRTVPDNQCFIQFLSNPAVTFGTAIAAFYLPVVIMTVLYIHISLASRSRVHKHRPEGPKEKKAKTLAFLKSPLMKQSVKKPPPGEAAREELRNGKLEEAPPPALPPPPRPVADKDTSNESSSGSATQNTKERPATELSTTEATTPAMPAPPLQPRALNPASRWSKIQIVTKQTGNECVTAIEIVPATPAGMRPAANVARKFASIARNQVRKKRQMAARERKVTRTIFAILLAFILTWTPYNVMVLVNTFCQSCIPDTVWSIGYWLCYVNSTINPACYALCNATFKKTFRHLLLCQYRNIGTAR

A short description of assay [7]: blockers of RIG-like receptor reporter activation – cell-based, Sendai virus stimulus, luciferase, 10K MLSCN set, TLR/RLR signaling modifier project, primary screen (AID 602276;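 active = inhibition at or above 50% at 10 µM; inactive = inhibition below 50%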;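 note: firefly luciferase from ISG56 promoter only with Renilla not read in this screen; 0% = Sendai virus plus DMSO and 100% = medium plus DMSO without virus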). The following applies: HEK293 RL24 IRF3 luciferase reporter, at 10 µM, stronger effect = higher value. In general terms: Reporter assays use an easily measured gene product as a stand-in for the process of interest.

The nature of assay [8]: TLR3 IRF3 reporter activation blockers – cell-based, poly I:C stimulus, luciferase, 10K MLSCN set, primary screen (AID 602277;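 active = inhibition of the reporter signal at or above 50%; inactive = inhibition below 50%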). The following applies: HEK293-TLR3 RL24 IRF3 luciferase reporter, at 10 µM, stronger effect = higher value.

The structures appear in SMILES notation. Calls of active or inactive are those of the source.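 Rule for the calls, unless noted: active = visual image review flags a hit and inhibition of aggregation exceeds 20%; inconclusive = visual hit but inhibition at or below 20%; inactive = no hit on visual image review.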

Chain of Voltage-gated potassium channel subunit beta-2 (Rattus norvegicus) (P62483 whole entry, looked up): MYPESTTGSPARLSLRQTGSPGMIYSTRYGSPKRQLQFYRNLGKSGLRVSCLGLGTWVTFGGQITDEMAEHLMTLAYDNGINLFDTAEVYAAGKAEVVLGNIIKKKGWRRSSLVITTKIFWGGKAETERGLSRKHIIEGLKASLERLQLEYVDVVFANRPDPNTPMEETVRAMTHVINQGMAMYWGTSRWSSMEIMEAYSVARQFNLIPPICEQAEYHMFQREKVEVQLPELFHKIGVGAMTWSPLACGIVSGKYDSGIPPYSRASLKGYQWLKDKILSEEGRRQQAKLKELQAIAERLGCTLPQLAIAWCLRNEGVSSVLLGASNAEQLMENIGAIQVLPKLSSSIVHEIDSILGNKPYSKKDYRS

For `Cc1cc(NC(=O)CSc2ccc3nnc(-c4cccc(F)c4)n3n2)no1`, the cell count in assay [1] was 619. Also, the inhibition in assay [1] was -13.6% (inactive); in assay [3], -55.4% (inactive); in assay [7] it was -1.23% (inactive); in assay [8], -7.4% (inactive). The inhibition of aggregation in assay [2] was 10.1% (inactive). For the same compound, the nuclei count was determined as 125% in assay [2] and 107% in assay [3]. In addition, the fluorescence slope in assay [4] is -0.266 (inactive); in assay [6], 0.00544 (inactive). Also, in assay [5], the NADPH fluorescence slope is 1e-08 (inactive).

`O=C(CN1C(=O)C2CC=C(Cl)CC2C1=O)Nc1ccc(C(=O)O)cc1` (centres undefined): the cell count in assay [1] turned out to be 442. Moreover, the inhibition in assay [1] was 3.4% (inactive); in assay [3], -205% (inactive); in assay [7], 19.2% (inactive); in assay [8], 20.6% (inactive). In addition, in assay [2], the inhibition of aggregation was 10.1% (inactive). The nuclei count is 110% in assay [2] and 122% in assay [3]. In addition, the results for the fluorescence slope in assay [4] and in assay [6] were -0.569 (inactive) and 0.00409 (inactive), respectively. Besides, the NADPH fluorescence slope in assay [5] is -7.9e-05 (inactive).

As for `CC(=O)N1CCc2cc(S(=O)(=O)NC(CC(C)C)C(=O)N3CCn4c3nc3ccccc34)ccc21` (centres undefined), the cell count in assay [1] amounted to 292. The inhibition in assay [1] is 3.6% (inactive); in assay [3], 22.8% (inactive); in assay [7], 10.1% (inactive); in assay [8], 9.41% (inactive). Besides, the inhibition of aggregation in assay [2] is 8.8% (inactive). Besides, the nuclei count in assay [2] was determined as 104%; in assay [3], 63%. Besides, the fluorescence slope was -0.329 (inactive) in assay [4] and 0.0063 (inactive) in assay [6]. Further, the NADPH fluorescence slope in assay [5] was 5e-05 (inactive).

On to `O=C(c1ccc(Cl)cc1)N(Cc1cccs1)C1CCS(=O)(=O)C1` (centres undefined), for which the cell count in assay [1] was found to be 376. The inhibition was 0.4% (inactive) in assay [1], -33.8% (inactive) in assay [3], -5.62% (inactive) in assay [7] and -0.322% (inactive) in assay [8]. The inhibition of aggregation in assay [2] is -20.1% (inactive). For the same compound, the nuclei count was found to be 110% in assay [2] and 112% in assay [3]. Besides, the values for the fluorescence slope in assay [4] and in assay [6] were -0.555 (inactive) and 0.00385 (inactive), respectively. Further, in assay [5], the NADPH fluorescence slope was -9.2e-05 (inactive).

Turning to `O=c1c2ccccc2sn1-c1ccc(S(=O)(=O)N2CCCCC2)cc1`, the cell count in assay [1] came to 539. The inhibition is -20.9% (inactive) in assay [1], 53.4% (inactive) in assay [3], 3.69% (inactive) in assay [7] and 7.09% (inactive) in assay [8]. For the same compound, the inhibition of aggregation in assay [2] is -8.4% (inactive). Besides, the nuclei count amounted to 115% in assay [2] and 83.7% in assay [3]. Moreover, the results for the fluorescence slope in assay [4] and in assay [6] were -0.271 (inactive) and 0.00829 (inactive), respectively. Besides, the NADPH fluorescence slope in assay [5] was -1.7e-05 (inactive).

Turning to `CC(C(=O)N1CCCCC1)n1ncn2cccc2c1=O` (centres undefined), the cell count in assay [1] was found to be 397. Besides, the inhibition in assay [1] is -2.5% (inactive); in assay [3], -4.6% (inactive); in assay [7], 6.93% (inactive); in assay [8], 98.3% (active). The inhibition of aggregation in assay [2] is 0.4% (inactive). Moreover, the results for the nuclei count in assay [2] and in assay [3] were 94.2% and 97.4%, respectively. Also, the fluorescence slope is -0.595 (inactive) in assay [4] and 0.00463 (inactive) in assay [6]. For the same compound, in assay [5], the NADPH fluorescence slope is -2.8e-05 (inactive).

Turning to `O=C(CSc1nnnn1Cc1ccccc1)Nc1ccc2c(c1)OCO2`, in assay [1], the cell count was 551. Besides, the inhibition in assay [1] was -10.7% (inactive); in assay [3] it was -1% (inactive); in assay [7] it was 1.63% (inactive); in assay [8], 2.13% (inactive). The inhibition of aggregation in assay [2] was 10% (inactive). Moreover, the nuclei count in assay [2] is 92.1%; in assay [3], 93.6%. Besides, the fluorescence slope in assay [4] was -0.257 (inactive); in assay [6], 0.00493 (inactive). Besides, the NADPH fluorescence slope in assay [5] was -9.5e-06 (inactive).

As for `COc1ccc(CCNS(=O)(=O)c2ccc3c(c2)OCCO3)cc1`, the cell count in assay [1] was found to be 361. Moreover, the inhibition in assay [1] is 4.2% (inactive); in assay [3] it was 33.5% (inactive); in assay [7], 14.6% (inactive); in assay [8], 16.5% (inactive). Besides, the inhibition of aggregation in assay [2] was 2.3% (inactive). Moreover, the nuclei count in assay [2] amounted to 102%; in assay [3], 106%. In addition, the values for the fluorescence slope in assay [4] and in assay [6] were -0.466 (inactive) and 0.00491 (inactive), respectively. Also, the NADPH fluorescence slope in assay [5] was -3.5e-05 (inactive).

Turning to `Cc1cc(C)n(-c2nc(C)nc3c2cnn3-c2ccccc2)n1`, the cell count in assay [1] turned out to be 427. The inhibition was 9.2% (inactive) in assay [1], -60.5% (inactive) in assay [3], 20.1% (inactive) in assay [7] and 20.4% (inactive) in assay [8]. Also, in assay [2], the inhibition of aggregation was -20.7% (inactive). Also, the values for the nuclei count in assay [2] and in assay [3] were 97.3% and 114%, respectively. For the same compound, the fluorescence slope in assay [4] was -0.564 (inactive); in assay [6] it was 0.0087 (inactive). Further, in assay [5], the NADPH fluorescence slope was -3.8e-05 (inactive).

With `Nc1nnc(Cc2ccc(Cl)cc2)s1`, the cell count in assay [1] was found to be 331. Further, the inhibition in assay [1] is 7.5% (inactive); in assay [3] it was -130% (inactive); in assay [7], 11.6% (inactive); in assay [8] it was 13% (inactive). Besides, the inhibition of aggregation in assay [2] is -4.2% (inactive). Further, the nuclei count in assay [2] came to 92.7%; in assay [3] it was 115%. Further, the fluorescence slope in assay [4] was -0.483 (inactive); in assay [6] it was 0.00532 (inactive). Besides, the NADPH fluorescence slope in assay [5] was -7.5e-05 (inactive).

For `CN(C(=O)c1ccccn1)c1nnc(-c2ccncc2)s1`, in assay [1], the cell count turned out to be 551. Moreover, the inhibition is 5% (inactive) in assay [1], -35.7% (inactive) in assay [3], 6.96% (inactive) in assay [7] and -3.15% (inactive) in assay [8]. Further, the inhibition of aggregation in assay [2] is -7.6% (inactive). In addition, the nuclei count in assay [2] came to 111%; in assay [3] it was 109%. The values for the fluorescence slope in assay [4] and in assay [6] were -0.267 (inactive) and 0.00597 (inactive), respectively. For the same compound, in assay [5], the NADPH fluorescence slope was -1.3e-05 (inactive).

In the case of `CCCC(=O)N=C1SC2CS(=O)(=O)CC2N1c1ccc(CC)cc1` (centres undefined), the cell count in assay [1] is 286. Also, the inhibition in assay [1] is 20.4% (inactive); in assay [3] it was 26.4% (inactive); in assay [7] it was 15.3% (inactive); in assay [8] it was 24.6% (inactive). In addition, in assay [2], the inhibition of aggregation is 23.4% (inactive). For the same compound, the nuclei count came to 87% in assay [2] and 98.5% in assay [3]. Also, the fluorescence slope in assay [4] is -0.402 (inactive); in assay [6], 0.0062 (inactive). In addition, the NADPH fluorescence slope in assay [5] was -3.7e-05 (inactive).

For the compound `O=C1CC(c2cccc(Cl)c2)CC(O)=C1C=NCCCO` (centres undefined), the cell count in assay [1] amounted to 498. The inhibition in assay [1] was -18.1% (inactive); in assay [3], 28.3% (inactive); in assay [7], 16.7% (inactive); in assay [8], 20.9% (inactive). Besides, the inhibition of aggregation in assay [2] was 0.4% (inactive). In addition, the results for the nuclei count in assay [2] and in assay [3] were 87.3% and 98.3%, respectively. Further, the fluorescence slope in assay [4] was -0.393 (inactive); in assay [6], 0.00604 (inactive). Further, the NADPH fluorescence slope in assay [5] is 4.1e-05 (inactive).

On to `CCn1c(=O)cc(SCC(=O)N2CCOCC2)c2ccccc21`, for which, in assay [1], the cell count worked out at 460. Also, the inhibition is -1.2% (inactive) in assay [1], -69.7% (inactive) in assay [3], 75.8% (active) in assay [7] and 51.3% (active) in assay [8]. The inhibition of aggregation in assay [2] is 0.4% (inactive). In addition, the nuclei count is 115% in assay [2] and 120% in assay [3]. For the same compound, the fluorescence slope is -0.549 (inactive) in assay [4] and 0.00553 (inactive) in assay [6]. Besides, the NADPH fluorescence slope in assay [5] is -2.4e-05 (inactive).
